Test results published in ChEMBL document CHEMBL4831478, “Bispecific Estrogen Receptor α Degraders Incorporating Novel Binders Identified Using DNA-Encoded Chemical Library Screening” (J Med Chem, 2021).

What was measured:
Estrogen receptor [1] = biological target: T1, Estrogen receptor (Homo sapiens, UniProt P03372); experiment: Binding affinity to recombinant His-tagged ERalpha LBD (307 to 554 residue) (unknown origin) expressed in Escherichia coli preincubated for 15 mins followed by ligand addition and measured after 1 hr by fluorescent polarization assay
T1 sequence (P03372 whole entry): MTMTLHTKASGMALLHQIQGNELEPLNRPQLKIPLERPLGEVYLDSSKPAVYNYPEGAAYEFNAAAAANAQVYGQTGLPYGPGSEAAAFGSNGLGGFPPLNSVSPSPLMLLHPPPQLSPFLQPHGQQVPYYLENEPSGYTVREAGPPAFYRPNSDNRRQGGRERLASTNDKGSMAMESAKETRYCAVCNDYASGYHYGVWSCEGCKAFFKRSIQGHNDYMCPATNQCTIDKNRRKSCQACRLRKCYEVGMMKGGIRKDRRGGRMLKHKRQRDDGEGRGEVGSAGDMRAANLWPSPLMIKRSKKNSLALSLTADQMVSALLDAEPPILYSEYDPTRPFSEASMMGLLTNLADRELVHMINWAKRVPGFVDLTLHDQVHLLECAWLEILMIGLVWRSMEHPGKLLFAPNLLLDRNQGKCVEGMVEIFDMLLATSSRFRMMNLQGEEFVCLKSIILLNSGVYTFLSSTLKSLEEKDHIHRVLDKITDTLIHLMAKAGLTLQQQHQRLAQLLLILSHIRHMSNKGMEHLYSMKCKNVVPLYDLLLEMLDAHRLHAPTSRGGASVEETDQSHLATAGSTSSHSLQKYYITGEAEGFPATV
How it was run: (§1)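 ERα LBD (aa 307–554), WT or D538G, S463P, Y537S, with N-terminal Avi-Tev-His tag, expressed in E. coli T7 Express (20 °C, 12 h, IPTG). Purified by Ni-NTA then size exclusion. Compound preincubated with protein 15 min, fluorescent ligand added, 1 h at room temperature. FP read ex 485/em 535 nm; duplicate runs averaged.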

[2] = AUCinfinity in CD1 mouse at 10 mg/kg, sc administered as single dose […]; format: ADME, organism-based; design: route subcutaneous, dose 10 mg/kg; details: in vivo
MCF7 [3] = experiment: Antiproliferative activity against human MCF7 cells assessed as reduction in cell viability preincubated with estradiol for 30 mins followed by compound addition and measured after 7 days by CellTiter-Glo assay; format: functional, cell-based
How it was run: (§2)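 MCF7 cells seeded in hormone-deprived media for 72 h. All wells except minimum-signal controls received 0.1 nM estradiol for 30 min, then compound in a 10-point dose series. Incubated 7 days at 37 °C, 5% CO2; ATP content read by CellTiter-Glo 2.0. Duplicate runs averaged.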

[4] = Bioavailability in CD1 mouse at 10 mg/kg, sc administered as single dose […]; format: ADME, organism-based; details: in vivo
[5] = Drug uptake in CD1 mouse tumor xenografted with human MCF7 cells 10 mg/kg, sc measured after 3 hrs post last dose; details: in vivo
[6] = Solubility of compound; format: physicochemical
[7] = Cmax in CD1 mouse at 10 mg/kg, sc administered as single dose […]; format: ADME, organism-based; design: route subcutaneous, dose 10 mg/kg; details: in vivo
[8] = Toxicity in CD1 mouse xenografted with human MCF7 cells assessed as change in body weight at 10 mg/kg, sc administered once daily for 28 days; format: organism-based; details: in vivo, 672 h, time 28 day
How it was run: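 Mice implanted with 17β-estradiol pellets (0.18 mg) 2 days before sc right-flank inoculation of 10×10^6 MCF-7 cells in PBS/Matrigel (50:50). Randomized at mean tumor 165 mm³, 8 per group. Dosed 10 mg/kg sc qd; fulvestrant reference 3 mg/mouse sc weekly. Caliper measurements twice weekly, V = 0.5a×b². TGI from medians. Body weight recorded before each dosing.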

ZR-75-1 = experiment: Antiproliferative activity against human ZR-75-1 cells assessed as growth inhibition incubated for 7 days by CellTiter-Glo assay; format: functional; details: ZR-75-1, 168 h, time 7 day
How it was run: (§3)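 Breast lines from ATCC, maintained in ATCC-specified media, treated with increasing compound doses in full-serum (complete) media for 7 days. Relative cell number measured by CellTiter-Glo ATP read-out.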

[9] = Half life in CD1 mouse at 10 mg/kg, sc administered as single dose […]; format: ADME, organism-based; details: in vivo
MCF7 [10] = experiment: Antiproliferative activity against human MCF7 cells assessed as growth inhibition preincubated with estradiol for 30 mins followed by compound addition and measured after 7 days by CellTiter-Glo assay; format: functional; details: MCF7, 168 h, time 7 day; how it was run: as §2
[11] = Clearance in CD1 mouse at 0.3 mg/kg, iv administered as cassette dosing […]; format: ADME, organism-based; details: in vivo
[12] = Drug uptake in CD1 mouse plasma xenografted with human MCF7 cells 10 mg/kg, sc measured after 3 hrs post last dose; details: in vivo
[13] = Half life in CD1 mouse at 0.3 mg/kg, iv administered as cassette dosing […]; format: ADME, organism-based; details: in vivo
Homo sapiens = organism: Homo sapiens; experiment: Selectivity index, ratio of DC50 for induction of ERalpha degradation in human MCF7 cells in presence of VHL298 to DC50 for induction of ERalpha degradation in human MCF7 cells; format: cell-based
How it was run: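 MCF7 cells were treated with a PROTAC dose series, alone or co-treated with the VHL ligand VHL298 (5 μM), for 48 h in total before collection. ERα degradation DC50 was determined under both conditions and the two values compared as a ratio.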

[14] = Microsomal stability in mouse liver microsomes assessed as intrinsic clearance measured upto 60 mins; format: ADME, Microsome; details: read-out: CLH
How it was run: (§4)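 Compounds at 2 μM final incubated with pooled human or male mouse liver microsomes. Percent remaining measured at 0, 15, 30, 45 and 60 min and used to calculate in vitro half-life.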

MDA-MB-231 = experiment: Antiproliferative activity against human MDA-MB-231 cells assessed as growth inhibition incubated for 7 days by CellTiter-Glo assay; format: functional; details: MDA-MB-231, 168 h, time 7 day; how it was run: as §3
[15] = Plasma protein binding in human; format: ADME, cell-free; details: read-out: PPB
Estrogen receptor [16] = biological target: T1, Estrogen receptor; experiment: Induction of ERalpha degradation in human MCF7 cells assessed as decrease in ERalpha protein expression incubated for 48 hrs by Western blot analysis; format: cell-based
[17] = Microsomal stability in human liver microsomes assessed as intrinsic clearance measured upto 60 mins; format: ADME, Microsome; details: read-out: CLH; how it was run: as §4
Estrogen receptor [18] = biological target: T1, Estrogen receptor; experiment: Induction of ERalpha degradation in human MCF7 cells assessed as decrease in ERalpha protein expression incubated for 24 hrs by Western blot analysis; format: cell-based
[19] = Volume of distribution at steady state in CD1 mouse at 0.3 mg/kg, iv administered as cassette dosing […]; format: ADME, organism-based; details: in vivo, read-out: Vdss
[20] = Apparent permeability of compound across apical to basolateral side in MDCK cells; format: ADME, cell-based, Canis lupus familiaris; details: dog
MCF7 [21] = experiment: Antiproliferative activity against human MCF7 cells assessed as growth inhibition preincubated with estradiol for 30 mins followed by compound addition and measured after 72 hrs by CellTiter-Glo assay; format: functional
Estrogen receptor [22] = biological target: Estrogen receptor (Homo sapiens, UniProt P03372, D538G); experiment: Binding affinity to ERalpha D538G mutant (unknown origin) expressed in Escherichia coli preincubated for 15 mins followed by ligand addition and measured after 1 hr by fluorescent polarization assay; how it was run: as §1
[23] = Cytotoxicity against human MCF-10A cells assessed as growth inhibition incubated for 7 days by CellTiter-Glo assay; format: cell-based; details: time 7 day; how it was run: as §3

Estrogen receptor (Homo sapiens, UniProt P03372, D538G), sequence (P03372 whole entry D538G): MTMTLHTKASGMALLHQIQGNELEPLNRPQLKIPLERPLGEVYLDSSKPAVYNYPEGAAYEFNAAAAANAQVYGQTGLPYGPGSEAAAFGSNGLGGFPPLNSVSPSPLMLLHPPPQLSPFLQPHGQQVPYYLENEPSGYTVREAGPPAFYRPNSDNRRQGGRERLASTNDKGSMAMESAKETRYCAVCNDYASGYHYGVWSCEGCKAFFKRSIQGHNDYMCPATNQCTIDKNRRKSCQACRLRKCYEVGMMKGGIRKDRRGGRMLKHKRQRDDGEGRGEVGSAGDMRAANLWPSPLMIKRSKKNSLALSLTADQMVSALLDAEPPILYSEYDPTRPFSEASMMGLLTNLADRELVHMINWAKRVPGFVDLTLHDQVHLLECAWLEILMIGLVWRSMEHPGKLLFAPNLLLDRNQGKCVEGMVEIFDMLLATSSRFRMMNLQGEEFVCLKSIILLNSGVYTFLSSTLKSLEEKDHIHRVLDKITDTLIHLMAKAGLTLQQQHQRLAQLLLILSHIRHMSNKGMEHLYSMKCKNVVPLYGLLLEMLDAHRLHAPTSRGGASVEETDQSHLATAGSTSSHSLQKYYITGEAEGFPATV

In the case of `Cc1ncsc1-c1ccc([C@@H](C)NC(=O)[C@@H]2C[C@@H](O)CN2C(=O)[C@H](NC(=O)COCCOCc2cn(CCOc3ccc(N(Cc4cccc(O)c4Cl)CC4(c5ccccc5F)CCCC4)cc3)nn2)C(C)(C)C)cc1`, the IC50 (Estrogen receptor [1]) is reported as 53 nM, the AUC(0-inf) [2] is reported as 14.6 µM·h and the EC50 (MCF7 [3]) is reported as 14 nM. For the same compound, the bioavailability [4] was over 100%, the Drug uptake [5] was “Active” and the solubility [6] was under 0.2 µM. The Cmax [7] was 2130 nM, the Activity [8] was “Non-Toxic” and the GI50 (ZR-75-1) was 40.9 nM. For the same compound, the half-life [9] was 17 h, the GI50 (MCF7 [10]) was 30 nM and the clearance [11] was 23 mL/min/kg. For the same compound, the Drug uptake [12] was “Active”, the half-life [13] was 8.7 h and the Selectivity Index (Homo sapiens) was 8. For the same compound, the microsomal CLint [14] was 249 µL/min/mg, the GI50 (MDA-MB-231) was over 10000 nM and the fraction unbound [15] was under 0.004. The DC50 (Estrogen receptor [16]) was 6 nM, the microsomal CLint [17] was 59 µL/min/mg and the DC50 (Estrogen receptor [18]) was 4.5 nM. The Vd [19] was 4.82 L/kg, the Papp A→B [20] was under 0.1 ×10⁻⁶ cm/s and the GI50 (MCF7 [21]) was over 10000 nM. For the same compound, the IC50 (Estrogen receptor [22]) was 517 nM and the GI50 at 168 h [23] was over 10000 nM.
